How the values were obtained:
[1] = tested on: S. pyogenes M49 strain 591; experiment: Bacterial kill assay; assay type: cell-based, Streptococcus pyogenes; conditions: for Clearance six hours following treatment: 5 μM or 10 μM; for Clearance six hours following treatment / Reduction of CFU per milliliter / Reduction of bacterial counts by scPNA / Reduction of bacterial counts by scPNAs in kill assay: 6 h; for log CFU reduction: six hours following treatment; for Reduction of CFU per milliliter: concentration range 1 to 10 μM, n = 3; for Reduction of bacterial counts by scPNA: 10 μM scPNA, n = 5; for Reduction of bacterial counts by scPNAs in kill assay: up to 5 μM scPNA
How it was run: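 S. pyogenes overnight cultures diluted in PBS/BHI (7/2) to about 2 × 10^5 CFU/mL. Test compound added to 1–10 μM final, with water as mock. Incubated 6 h at 37°C while rotating at 7 rpm. Dilutions plated on THY agar, and CFU counted after overnight growth at 37°C under 5% CO2/20% O2. Initial screen used two biological replicates; later experiments used at least three.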

gyrA mRNA = assay type: cell-based, Streptococcus pyogenes; conditions: 2 μM CPP-PNA, 6 h, 10^7 CFU/mL in THY; normalised to 5S RNA gene, 2^-ΔΔct; n = 3
[2] = tested on: S. pyogenes strain 591 (M49); experiment: G. mellonella infection model; assay type: in vivo, Galleria mellonella
How it was run: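 Wax moth larvae (150–200 mg) injected into the hemocoel, between the last two pro-leg pairs, with 1–3 × 10^6 CFU/larva. Inoculum was grown overnight in THY, washed twice and resuspended in 0.9% NaCl. Test compound (4 nmol/larva) injected 30 min post-infection; 0.9% NaCl served as mock. Survival recorded daily over 7 days.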

[3] = tested on: S. pyogenes M1 strain AP1; experiment: Bacterial kill assay, strain AP1; assay type: cell-based, Streptococcus pyogenes; conditions: 6 h (data not shown; Figure 3B cited)
How it was run: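 Overnight THY cultures (37°C, 5% CO2/20% O2) diluted in PBS/BHI (7/2) to about 2 × 10^5 CFU/mL. About 10^5 CFU were exposed to CPP-PNA conjugates at 1–10 μM final, with 5 μM used in the isolate comparison; water was the mock. Incubation 6 h at 37°C, rotating at 7 rpm. Viable counts came from plating dilutions on THY agar, compared with the untreated control.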

Compound: RXRRXRRXRRXRXB [(RXR)4XB-anti-gyrA PNA]
- Clearance six hours following treatment [1]: no clearance was achieved
- log CFU reduction ([1]; 5 μM): three
- log CFU reduction ([1]; 10 μM): four
- gyrA mRNA level relative to mock-treated bacteria (gyrA mRNA): 56%
- Effect on larvae survival relative to the other active conjugates ([2]; 4 nmol/larva, 7 days): lower compared with the other conjugates

Compound: LLIILRRRIRKQAHAHSK [mVE-cadherin-anti-gyrA PNA]
- Reduction of CFU per milliliter [1]: no reduction

Compound: Dansyl-G-C-ELALE LALEALEAALELA [ELA-anti-gyrA PNA]
- Reduction of CFU per milliliter [1]: no reduction

Compound: C[C@H]1COc2c(N3CCN(C)CC3)c(F)cc3c(=O)c(C(=O)O)cn1c23 [levofloxacin, reference compound]
- Survival of infected larvae ([2]; 1 μg levofloxacin alone, untreated infected larvae 20%, n = 30 larvae per group): 46%

Compound: RQIKIWFQNRRMKWKK [Ant-anti-gyrA PNA]
- Reduction of CFU per milliliter [1]: no reduction

Compound: RXRRXRRXRRXRXB [(RXR)4XB-anti-gyrA scPNA]
- Reduction of bacterial counts by scPNA [1]: significant reduction
- Reduction of bacterial counts by scPNAs in kill assay [1]: did not lead to the reduction of bacterial counts

Compound: KKKKKKKK [K8-anti-gyrA scPNA]
- Reduction of bacterial counts by scPNA [1]: significant reduction
- Reduction of bacterial counts by scPNAs in kill assay [1]: did not lead to the reduction of bacterial counts

Compound: KKKKKKKK [K8-anti-gyrA PNA]
- Clearance six hours following treatment [1]: no clearance was achieved
- log CFU reduction ([1]; 5 μM): three
- log CFU reduction ([1]; 10 μM): four
- Antimicrobial effect in AP1 [3]: did not show any antimicrobial effect
- gyrA mRNA level relative to mock-treated bacteria (gyrA mRNA): 60%
